In ChEMBL document CHEMBL5104109, “The identification of highly efficacious functionalised tetrahydrocyclopenta[c]pyrroles as inhibitors of HBV viral replication through modulation of HBV capsid assembly” (RSC Med Chem, 2022):
≈ marks a conversion by molar mass, not a printed value.

Assays:
Hepatitis B virus [1] = test: Antiviral activity against HBV infected in HepDE19 cells assessed as inhibition of HBV DNA; type: functional, organism-based
Method in brief: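 HepDE19 cells (HepG2-derived, HBV genotype D ayw, Tet-off CMV) seeded at 50,000 cells/well with tetracycline 1 μg/mL overnight. Next day switched to tet-free medium for 4 h, then given compound from 10 μM in a ½-log 8-point series, in duplicate, 0.5% DMSO final. After 7 days at 37 °C, intracellular rcDNA was read by bDNA. EC50 from a 4-parameter fit vs DMSO wells; mean of ≥2 experiments.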

Hepatitis B virus [2] = test: Antiviral activity against HBV infected in NOD.CB17-Prkdc-scid/J hydrodynamic injection mouse model expressing HBV genotype D assessed as log reduction in HBV DNA at 10 mg/kg,po BID for 7 days by qPCR method relative to control; type: functional; conditions: time 7 day
Method in brief: (§1)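 Six-week-old female NOD.CB17-Prkdcscid/J mice received an HBV plasmid by hydrodynamic tail-vein injection (1.6 mL within 5 s). Seven days after injection (day 0), oral gavage dosing began at 3, 10 or 30 mg/kg once or twice daily; controls received vehicle by gavage. Serum was taken on day 0 (predose) and day 7, and HBV DNA was measured in total extracted nucleic acid by qPCR.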

[3] = Metabolic stability in human liver microsomes assessed as half life at 0.3 uM and measured upto 1 hrs; type: ADME, Microsome
Method in brief: (§2)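 Compound at 0.3 μM final was incubated with human or mouse liver microsomes at 0.5 mg/mL in 100 mM potassium phosphate pH 7.4 with 1 mM NADPH at 37 °C. T1/2 = ln(2)/k. CLint = (0.693/t1/2)/0.5 mg/mL microsomal protein.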

Hepatitis B virus [4] = test: Antiviral activity against HBV infected in NOD.CB17-Prkdc-scid/J hydrodynamic injection mouse model expressing HBV genotype D assessed as log reduction in HBV DNA at 30 mg/kg,po QD for 7 days by qPCR method relative to control; type: functional; conditions: time 7 day; method in brief: as §1
[5] = Half life in CD-1 mouse at 10 mg/kg, po or 2 mg/kg, iv; type: ADME, organism-based; conditions: in vivo
Method in brief: (§3)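 Female CD-1 mice were dosed 2.0 mg/kg IV or 10 mg/kg PO in 40% PEG400/5% EtOH/55% water. Serial blood was taken at 5 min (IV), 15 min (PO), 30 min, and 2, 4, 8, 12 and 24 h into K2EDTA, and plasma was prepared. Plasma levels were measured by LC-MS/MS against spiked plasma standards of 0.5–8000 ng/mL. Parameters came from non-compartmental analysis.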

Hepatitis B virus [6] = test: Antiviral activity against HBV infected in NOD.CB17-Prkdc-scid/J hydrodynamic injection mouse model expressing HBV genotype D assessed as log reduction in HBV DNA at 30 mg/kg,po BID for 7 days by qPCR method relative to control; type: functional; conditions: time 7 day; method in brief: as §1
[7] = Cmax in CD-1 mouse at 10 mg/kg, po; type: ADME, organism-based; design: dose 10 mg/kg, route po; conditions: in vivo; method in brief: as §3
[8] = AUC (0-infinity) in CD-1 mouse at 10 mg/kg, po; type: ADME, organism-based; design: time infinity, dose 10 mg/kg, route po; conditions: in vivo; method in brief: as §3
[9] = Metabolic stability in human liver microsomes assessed as parent compound remaining at 0.3 uM and measured after 1 hrs; type: ADME, Microsome; conditions: read-out: Stability
[10] = Metabolic stability in CD-1 mouse liver microsomes assessed as half life at 0.3 uM and measured upto 1 hrs; type: ADME, Microsome; method in brief: as §2
[11] = Aqueous solubility of compound at pH 7.4; type: physicochemical; conditions: buffer
Method in brief: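 A 10 mM DMSO stock was diluted into PBS pH 7.4 to 200 μM compound, 2% DMSO final, and shaken 18–24 h at 22 °C. Samples were filtered by centrifugation and the filtrate quantified by UPLC-UV/MS against a standard curve of 4–200 μM in DMSO.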

[12] = Metabolic stability in CD-1 mouse liver microsomes assessed as parent compound remaining at 0.3 uM and measured after 1 hrs; type: ADME, Microsome; conditions: read-out: Stability
[13] = Cytotoxicity against human HepDE19 cells assessed as reduction in cell viability upto 25 uM; type: toxicity, cell-based; conditions: hepde19, 25 µM
Method in brief: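 Run on HepDE19 replicate plates seeded at 5,000 cells/well after tetracycline removal. Cells were exposed to compound for 4 days at 37 °C, 5% CO2. Viability was read as intracellular ATP by CellTiter-Glo luminescence, expressed as % of DMSO controls. CC50 came from a 4-parameter curve fit, as the mean of ≥2 experiments.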

in vitro [14] = conditions: CD-1, mouse, liver microsomes
in vitro [15] = conditions: human, liver microsomes
Hepatitis B virus [16] = test: Antiviral activity against HBV infected in NOD.CB17-Prkdc-scid/J hydrodynamic injection mouse model expressing HBV genotype D assessed as log reduction in HBV DNA at 3 mg/kg,po BID for 7 days by qPCR method relative to control; type: functional; conditions: time 7 day; method in brief: as §1
Hepatitis B virus [17] = test: Antiviral activity against HBV infected in NOD.CB17-Prkdc-scid/J hydrodynamic injection mouse model expressing HBV genotype D assessed as log reduction in HBV DNA at 100 mg/kg,po QD for 7 days by qPCR method relative to control; type: functional; conditions: time 7 day
Hepatitis B virus [18] = test: Antiviral activity against HBV infected in NOD.CB17-Prkdc-scid/J hydrodynamic injection mouse model expressing HBV genotype D assessed as log reduction in HBV DNA at 10 mg/kg,po QD for 7 days by qPCR method relative to control; type: functional; conditions: time 7 day; method in brief: as §1
Hepatitis B virus [19] = test: Antiviral activity against HBV infected in NOD.CB17-Prkdc-scid/J hydrodynamic injection mouse model expressing HBV genotype D assessed as log reduction in HBV DNA at 3 mg/kg,po QD for 7 days by qPCR method relative to control; type: functional; conditions: time 7 day; method in brief: as §1

Compound	EC50 (Hepatitis B virus [1])	half-life [5]	Cmax [7]	AUC [8]	solubility [11]	microsomal CLint at 1 h, 0.3 µM (in vitro [14])	microsomal CLint at 1 h, 0.3 µM (in vitro [15])	other results
CCOC(=O)C1=C(CN2CCOCC2)NC(c2nccs2)=NC1c1ccc(F)cc1Br (stereo unspecified)	0.11 µM	–	–	–	–	–	–	–
COC(=O)C1=C(CN2CCOC[C@H]2C(=O)O)NC(c2nccs2)=N[C@H]1c1ccc(F)cc1Br	0.05 µM	–	–	–	–	–	–	–
O=C(Nc1cc(F)c(F)c(F)c1)c1ccc(F)c(S(=O)(=O)N2CCC(O)CC2)c1	0.65 µM	–	–	–	–	–	–	–
Cn1cnc(COC(=O)N[C@H]2CCc3c2cn(C)c3C(=O)Nc2ccc(F)c(Cl)c2)n1	0.052 µM	2.6 h	4270 ng/mL	46700 ng·h/mL	24 µM (≈ 10.7 µg/mL)	12.2 µL/min/mg	5.4 µL/min/mg	log(activity) (Hepatitis B virus [2]): 1.9; half-life at 0.3 µM [3]: 4.27 h; log(activity) (Hepatitis B virus [4]): 1.8; log(activity) (Hepatitis B virus [6]): 2.5; remaining at 1 h, 0.3 µM [9]: 87%; half-life at 0.3 µM [10]: 1.9 h; remaining at 1 h, 0.3 µM [12]: 81%; Activity [13]: Non-Toxic; log(activity) (Hepatitis B virus [16]): 0.8
Cn1c(Cl)c2c(c1C(=O)Nc1ccc(F)c(Cl)c1)CC[C@@H]2NC(=O)OCc1c[nH]nn1	0.014 µM	3.5 h	2510 ng/mL	30600 ng·h/mL	< 4 µM	20.2 µL/min/mg	11.2 µL/min/mg	–
Cn1c(Cl)c2c(c1C(=O)Nc1ccc(F)c(Cl)c1)CC[C@@H]2NC(=O)OCc1nc[nH]n1	0.011 µM	–	–	–	< 4 µM	29.7 µL/min/mg	8.6 µL/min/mg	–
Cn1cnc(COC(=O)N[C@H]2CCc3c(C(=O)Nc4ccc(F)c(Cl)c4)ccc(F)c32)n1	0.077 µM	2.5 h	1610 ng/mL	9870 ng·h/mL	–	20.6 µL/min/mg	6.2 µL/min/mg	log(activity) (Hepatitis B virus [2]): 0.6; half-life at 0.3 µM [3]: 3.22 h; log(activity) (Hepatitis B virus [6]): 2.1; log(activity) (Hepatitis B virus [17]): 1; remaining at 1 h, 0.3 µM [9]: 83%; half-life at 0.3 µM [10]: 1.23 h; remaining at 1 h, 0.3 µM [12]: 56%
Cn1cnc(COC(=O)N[C@H]2CCc3c2c(Br)n(C)c3C(=O)Nc2ccc(F)c(Cl)c2)n1	0.012 µM	–	–	–	< 4 µM	31.4 µL/min/mg	8.5 µL/min/mg	–
Cn1cc2c(c1C(=O)Nc1ccc(F)c(Cl)c1)CC[C@@H]2NC(=O)OCc1c[nH]nn1	0.057 µM	5.8 h	4530 ng/mL	60600 ng·h/mL	10 µM (≈ 4.33 µg/mL)	21.6 µL/min/mg	7.9 µL/min/mg	log(activity) (Hepatitis B virus [18]): 1.5; log(activity) (Hepatitis B virus [4]): 2; log(activity) (Hepatitis B virus [19]): 0.8
Cn1cc(COC(=O)N[C@H]2CCc3c2cn(C)c3C(=O)Nc2ccc(F)c(Cl)c2)nn1	0.052 µM	–	–	–	< 4 µM	38.4 µL/min/mg	24.4 µL/min/mg	–
Cc1c2c(c(C(=O)Nc3ccc(F)c(Cl)c3)n1C)CC[C@@H]2NC(=O)OCc1ncn(C)n1	0.114 µM	–	–	–	5 µM (≈ 2.3 µg/mL)	52.8 µL/min/mg	12.7 µL/min/mg	–
Cn1cnc(COC(=O)N[C@@H]2CCc3c2cn(C)c3C(=O)Nc2ccc(F)c(Cl)c2)n1	3.5 µM	–	–	–	–	–	–	Activity [13]: Non-Toxic
Cn1cc2c(c1C(=O)Nc1ccc(F)c(Cl)c1)CC[C@@H]2NC(=O)OCc1nc[nH]n1	0.05 µM	4.8 h	3860 ng/mL	40700 ng·h/mL	23 µM (≈ 9.96 µg/mL)	12.3 µL/min/mg	4.1 µL/min/mg	log(activity) (Hepatitis B virus [18]): 0.6
Cn1cnc(COC(=O)N[C@H]2CCc3c2c(Cl)n(C)c3C(=O)Nc2ccc(F)c(Cl)c2)n1	0.013 µM	–	–	–	5 µM (≈ 2.41 µg/mL)	33.8 µL/min/mg	8.8 µL/min/mg	–
C[C@H](NS(=O)(=O)c1cc(C(=O)Nc2ccc(F)c(C#N)c2)n(C)c1)C(F)(F)F [BERSACAPAVIR]	0.045 µM	–	–	–	–	–	–	–
O=C(NCc1cnc(C(F)(F)F)s1)c1ccc2c(c1)NC(=O)c1ccccc1S2(=O)=O [VEBICORVIR]	0.25 µM	–	–	–	–	–	–	–
